From ChEMBL document CHEMBL1909573, “Synthesis and biological evaluation of (2,5-dihydro-1H-pyrrol-1-yl)-2H-chromen-2-ones as free radical scavengers” (Eur J Med Chem, 2011)
Calls of active or inactive are those of the source. No cut-off for these calls is given here.

Legend:
[1] = Antioxidant activity assessed as hydroxyl radical scavenging activity at 100 uM after 30 mins; format: functional
[2] = system: Radical scavenging activity; assay: Antioxidant activity assessed as DPPH free radical scavenging activity at 100 uM; format: functional
Procedure, shortened: (§1)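 Compound solutions in ethanol were mixed with an equal volume of DPPH in absolute ethanol, giving compound concentrations of 50 and 100. Ethanol served as the control. Absorbance at 517 nm was read after 20 and 60 min at room temperature. Each run was done at least in triplicate, with the SD of absorbance under 10% of the mean.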

[3] = system: Radical scavenging activity; assay: Antioxidant activity assessed as DPPH free radical scavenging activity at 100 uM after 60 mins; format: functional; procedure, shortened: as §1
[4] = system: Radical scavenging activity; assay: Antioxidant activity assessed as reduction in DPPH stable free radical at 50 uM after 20 mins; format: functional; procedure, shortened: as §1
[5] = system: Radical scavenging activity; assay: Antioxidant activity assessed as reduction in DPPH free radical at 50 uM after 60 mins; format: functional; procedure, shortened: as §1
[6] = Antioxidant activity assessed as inhibition of superoxide anion radical production at 100 uM after 2 mins by nitroblue tetrazolium method; format: functional
Procedure, shortened: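 This was a nitroblue tetrazolium assay. The mixture held […] in 19 mM phosphate buffer, pH 7.4. Compounds were preincubated 2 min before NADH was added. After 2 min at room temperature, absorbance at 560 nm was read against a PMS-containing blank. Runs were done at least in triplicate.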

Glycine max = assay: Inhibition of soybean lipoxygenase assessed as conversion of sodium linoleate to 13-hydroperoxylinoleic acid at 100 uM
Procedure, shortened: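 Soybean lipoxygenase was measured by UV absorbance. Runs were done at least in triplicate, with the SD of absorbance under 10% of the mean.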

[7] = system: Radical scavenging activity; assay: Antioxidant activity assessed as DPPH free radical scavenging activity at 100 uM after 20 mins; format: functional; procedure, shortened: as §1
[8] = Antioxidant activity assessed as inhibition of AAPH-induced lipid peroxidation at 100 uM; format: functional

Compound | inhibition (Glycine max) [%] | inhibition [1] [%] | Activity [2] | Activity [3] [%] | Activity [4] | Activity [5] | inhibition [6] | Activity [7] [%] | inhibition [8] [%]
Cc1ccc2oc(=O)ccc2c1N1CC=CC1 |  |  | Dose-dependent effect | 5 | inactive | inactive | inactive | 5 | 57
O=c1ccc2cc(N3CC=CC3)ccc2o1 |  | 90 |  | 71 | inactive | inactive | inactive | 49 | 86
O=c1ccc2cc(-n3cccc3)ccc2o1 |  |  | Dose-dependent effect | 19 | inactive | inactive | inactive | 18 | 1
Cc1cc2ccc(=O)oc2cc1-n1cccc1 |  | 88 | Dose-dependent effect | 13 | inactive | inactive | inactive | 13 | 
Cc1c(C)c2c(c(C)c1O)CCC(C)(C(=O)O)O2 (stereo not drawn) |  | 63 | Dose-dependent effect |  |  |  |  |  | 73
Cc1cc2oc(=O)ccc2cc1-n1cccc1 |  |  | Dose-dependent effect | 14 | inactive | inactive | inactive | 14 | 

Further lines, with some results ahead:

inhibition (Glycine max) [%] | Compound | inhibition [1] [%] | Activity [2] | Activity [3] [%] | Activity [4] | Activity [5] | inhibition [6] | Activity [7] [%] | inhibition [8] [%]
12 | Cc1cc(=O)oc2cc(-n3cccc3)ccc12 | 9 | Dose-dependent effect | 14 | inactive | inactive | inactive | 14 | 46
55.5 | Cc1ccc2oc(=O)ccc2c1-n1cccc1 | 91 | Dose-dependent effect | 7 | inactive | inactive | inactive | 7 | 71
60 | Cc1cc2oc(=O)ccc2cc1N1CC=CC1 | 77 | Dose-dependent effect | 10 | inactive | inactive | inactive | 9 | 91
84 | CC(Cc1ccc(O)c(O)c1)C(C)Cc1ccc(O)c(O)c1 (stereo not drawn) |  | Dose-dependent effect | 83 |  |  |  | 81 | 
28 | Cc1cc(=O)oc2cc(N3CC=CC3)ccc12 | 85 |  | 20 | inactive | inactive | inactive | 5 | 87
15 | O=c1ccc2ccccc2o1 | 78 | Dose-dependent effect | 21 |  |  |  | 5 | 
52.5 | Cc1cc2ccc(=O)oc2cc1N1CC=CC1 | 41 | Dose-dependent effect | 7 | inactive | inactive | inactive | 5 | 24
43 | O=c1cc(N2CC=CC2)c2ccccc2o1 | 83 |  | 27 | inactive | inactive | inactive | 8 | 100
89 | Cc1ccc2ccc(=O)oc2c1 | 44 | Dose-dependent effect | 2 |  |  |  | 2 | 
